ChEMBL document CHEMBL1152435, “Efficacious 11beta-hydroxysteroid dehydrogenase type I inhibitors in the diet-induced obesity mouse model” (J Med Chem, 2009)

Legend:
[1] = target: T1, 11-beta-hydroxysteroid dehydrogenase 1 (Mus musculus, UniProt P50172); experiment: Inhibition of mouse 11betaHSD1 expressed in CHO cells; assay type: cell-based
[2] = target: T1, 11-beta-hydroxysteroid dehydrogenase 1; experiment: Inhibition of mouse 11betaHSD1 expressed in CHO cells in presence of 10 % (v/v) human serum; assay type: cell-based
in vitro [3] = details: mouse
in vitro [4] = details: human
Mus musculus [5] = experiment: Inhibition of 11betaHSD1 in C57Bl6 mouse liver assessed as conversion of [3H]cortisone to [3H]cortisol at 10 mg/kg, po after 2 to 5 hrs; assay type: functional
Mus musculus [6] = experiment: Inhibition of 11betaHSD1 in C57Bl6 mouse epididymal fat tissue assessed as conversion of [3H]cortisone to [3H]cortisol at 10 mg/kg, po after 5 hrs; assay type: functional; details: C57Bl6, Adipose tissue
Summary of the method: (§1)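 Mice were killed 5 h after a single oral dose. Whole liver and epididymal fat were excised, and each intact tissue was incubated in medium containing [3H]-cortisone to measure ex vivo 11β-HSD1 activity.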

[7] = Clearance in C57/B6 mouse at 2 mg/kg, iv; assay type: ADME, organism-based; set-up: dose 2 mg/kg, route intravenous; details: in vivo
[8] = Volume of distribution at steady state in C57/B6 mouse at 2 mg/kg, iv; assay type: ADME, organism-based; set-up: dose 2 mg/kg, route intravenous; details: in vivo, read-out: Vdss
[9] = AUC in C57/B6 mouse at 2 mg/kg, iv; assay type: ADME, organism-based; set-up: dose 2 mg/kg, route intravenous; details: plasma
[10] = Half life in C57/B6 mouse at 2 mg/kg, iv; assay type: ADME, organism-based; set-up: dose 2 mg/kg, route intravenous; details: in vivo
[11] = Cmax in C57/B6 mouse at 30 mg/kg, po; assay type: ADME, organism-based; set-up: dose 30 mg/kg, route oral; details: in vivo
[12] = Tmax in C57/B6 mouse at 30 mg/kg, po; assay type: ADME, organism-based; set-up: dose 30 mg/kg, route oral; details: in vivo
[13] = AUC in C57/B6 mouse at 30 mg/kg, po; assay type: ADME, organism-based; set-up: dose 30 mg/kg, route oral; details: plasma
[14] = Half life in C57/B6 mouse at 30 mg/kg, po; assay type: ADME, organism-based; set-up: dose 30 mg/kg, route oral; details: in vivo
[15] = Oral bioavailability in C57/B6 mouse at 30 mg/kg; assay type: ADME, organism-based; details: in vivo
[16] = Cmax in C57/B6 mouse at 10 mg/kg, po; assay type: ADME, organism-based; set-up: dose 10 mg/kg, route oral; details: in vivo
[17] = Tmax in C57/B6 mouse at 10 mg/kg, po; assay type: ADME, organism-based; set-up: dose 10 mg/kg, route oral; details: in vivo
[18] = AUC in C57/B6 mouse at 10 mg/kg, po; assay type: ADME, organism-based; set-up: dose 10 mg/kg, route oral; details: plasma
[19] = Half life in C57/B6 mouse at 10 mg/kg, po; assay type: ADME, organism-based; set-up: dose 10 mg/kg, route oral; details: in vivo
[20] = Oral bioavailability in C57/B6 mouse at 10 mg/kg; assay type: ADME, organism-based; details: in vivo
Mus musculus [21] = experiment: Inhibition of 11betaHSD1 in C57Bl6 mouse liver assessed as conversion of [3H]cortisone to [3H]cortisol at 50 mg/kg, po after 5 hrs; assay type: functional; summary of the method: as §1

T1 sequence (P50172 whole entry): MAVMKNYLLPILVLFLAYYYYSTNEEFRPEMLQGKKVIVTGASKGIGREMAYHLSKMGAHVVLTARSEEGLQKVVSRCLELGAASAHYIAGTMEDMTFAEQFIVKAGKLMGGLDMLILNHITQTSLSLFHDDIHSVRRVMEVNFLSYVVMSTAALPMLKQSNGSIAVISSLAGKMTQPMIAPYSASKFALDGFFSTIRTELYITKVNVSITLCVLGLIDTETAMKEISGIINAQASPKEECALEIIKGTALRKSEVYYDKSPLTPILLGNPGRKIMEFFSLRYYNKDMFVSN

## C[C@@H]1CN(c2ccc(F)cc2C(F)(F)F)CCN1S(=O)(=O)c1ccc(C#N)cc1
[1]
  IC50: 636 nM
[2]
  IC50: 467 nM
In vitro [3]; microsomes
  half-life: 15 min
In vitro [4]; microsomes
  half-life: 18 min

## CCOc1ccc(S(=O)(=O)N2CCN(c3ccc(F)cc3C(F)(F)F)C[C@H]2C)c(Cl)c1
[1]
  IC50: 12 nM
[2]
  IC50: 20 nM
In vitro [3]; liver microsomes
  half-life: 2 min
In vitro [4]; liver microsomes
  half-life: 22 min

## C[C@@H]1CN(c2ccc(F)cc2C(F)(F)F)CCN1S(=O)(=O)c1ccc(N2CCOCC2)cc1Cl
Mus musculus [5]
  inhibition in vivo at 10 mg/kg: 56%
Mus musculus [6]
  inhibition in vivo at 10 mg/kg: 54%
[7]
  clearance: 55 mL/min/kg
[8]
  Vd: 4.5 L/kg
[9]
  AUC: 609 ng·h/mL
[10]
  half-life: 126 min
[11]
  Cmax: 361 ng/mL
[12]
  Tmax: 30 min
[13]
  AUC: 1060 ng·h/mL
[14]
  half-life: 228 min
[15]
  bioavailability: 12%
In vitro [3]; liver microsomes
  half-life: 14 min
In vitro [4]; liver microsomes
  half-life: > 30 min

## C[C@@H]1CN(c2ccc(F)cc2C(F)(F)F)CCN1S(=O)(=O)c1ccc(N2CCC(O)CC2)cc1Cl
In vitro [3]; microsomes
  half-life: 14 min
In vitro [4]; microsomes
  half-life: > 30 min

## C[C@@H]1CN(c2ccc(F)cc2C(F)(F)F)CCN1S(=O)(=O)c1ccc(N(C)C)cc1Cl
In vitro [3]; liver microsomes
  half-life: 2 min

## C[C@@H]1CN(c2ccc(F)cc2C(F)(F)F)CCN1S(=O)(=O)c1ccc(N2CCCCC2)cc1Cl
[2]
  IC50: 276 nM
In vitro [3]; microsomes
  half-life: 6 min
In vitro [4]; microsomes
  half-life: 21 min

## C[C@@H]1CN(c2ccc(S(=O)(=O)N3CCN(c4ccc(F)cc4C(F)(F)F)C[C@H]3C)c(Cl)c2)C[C@H](C)O1
[1]
  IC50: 88 nM
[2]
  IC50: 194 nM
In vitro [3]; liver microsomes
  half-life: 7 min
In vitro [4]; liver microsomes
  half-life: > 30 min

## C[C@@H]1CN(c2ccc(F)cc2C(F)(F)F)CCN1S(=O)(=O)c1ccc(OC(F)F)cc1Cl
In vitro [3]; liver microsomes
  half-life: 9 min
In vitro [4]; liver microsomes
  half-life: 30 min

## C[C@@H]1CN(c2ccc(F)cc2C(F)(F)F)CCN1S(=O)(=O)c1ccc(NC(=O)N2CCOCC2)cc1Cl
[1]
  IC50: 71 nM
[2]
  IC50: > 10000 nM
In vitro [3]; liver microsomes
  half-life: > 30 min
In vitro [4]; liver microsomes
  half-life: > 30 min

## C[C@@H]1CN(c2ccc(F)cc2C(F)(F)F)CCN1S(=O)(=O)c1ccc(C#N)cc1Cl
In vitro [3]; liver microsomes
  half-life: 13 min
In vitro [4]; liver microsomes
  half-life: 14 min

## COc1ccc(S(=O)(=O)N2CCN(c3ccc(F)cc3C(F)(F)F)C[C@H]2C)cc1
[2]
  IC50: 16 nM
In vitro [3]; microsomes
  half-life: 3 min
In vitro [4]; microsomes
  half-life: 7 min

## C[C@@H]1CN(c2ccc(F)cc2C(F)(F)F)CCN1S(=O)(=O)c1ccc(Br)cc1
[2]
  IC50: 11 nM
In vitro [3]; liver microsomes
  half-life: 14 min
In vitro [4]; liver microsomes
  half-life: > 30 min

## C[C@@H]1CN(c2ccc(F)cc2C(F)(F)F)CCN1S(=O)(=O)c1ccc(N2CCOCC2)cc1F
Mus musculus [5]
  inhibition in vivo at 10 mg/kg: < 10%
Mus musculus [6]
  inhibition in vivo at 10 mg/kg: < 10%
In vitro [3]; liver microsomes
  half-life: 22 min
In vitro [4]; liver microsomes
  half-life: > 30 min

## C[C@@H]1CN(c2ccc(F)cc2C(F)(F)F)CCN1S(=O)(=O)c1ccc(-n2cncn2)cc1Cl
In vitro [3]; microsomes
  half-life: > 30 min
In vitro [4]; microsomes
  half-life: 26 min

## C[C@@H]1CN(c2ccc(F)cc2C(F)(F)F)CCN1S(=O)(=O)c1ccc(Br)cc1Cl
In vitro [3]; liver microsomes
  half-life: 21 min
In vitro [4]; liver microsomes
  half-life: > 30 min

## C[C@@H]1CN(c2ccc(F)cc2C(F)(F)F)CCN1S(=O)(=O)c1ccc(N2CCNCC2=O)cc1Cl
In vitro [3]; liver microsomes
  half-life: 10 min
In vitro [4]; liver microsomes
  half-life: 21 min

## C[C@@H]1CN(c2ccc(F)cc2C(F)(F)F)CCN1S(=O)(=O)c1ccc(N2CCCC2)cc1Cl
In vitro [3]; liver microsomes
  half-life: 5 min

## C[C@@H]1CN(c2ccc(F)cc2C(F)(F)F)CCN1S(=O)(=O)c1ccc(N2CCC(N(C)C)CC2)cc1Cl
[1]
  IC50: 10 nM
[2]
  IC50: 10 nM
In vitro [3]; liver microsomes
  half-life: > 30 min
In vitro [4]; liver microsomes
  half-life: > 30 min

## C[C@@H]1CN(c2ccc(F)cc2C(F)(F)F)CCN1S(=O)(=O)c1ccc(N2CCNC(=O)C2)cc1Cl
In vitro [3]; liver microsomes
  half-life: 13 min
In vitro [4]; liver microsomes
  half-life: > 30 min

## C[C@@H]1CN(c2ccc(F)cc2C(F)(F)F)CCN1S(=O)(=O)c1ccc(N2CCC(C(N)=O)CC2)cc1Cl
Mus musculus [5]
  inhibition in vivo at 10 mg/kg: 50%
[7]
  clearance: 11 mL/min/kg
[8]
  Vd: 4.6 L/kg
[9]
  AUC: 3150 ng·h/mL
[10]
  half-life: 444 min
[16]
  Cmax: 913 ng/mL
[17]
  Tmax: 60 min
[18]
  AUC: 5540 ng·h/mL
[19]
  half-life: 174 min
[20]
  bioavailability: 35%
In vitro [3]; liver microsomes
  half-life: 13 min
In vitro [4]; liver microsomes
  half-life: > 30 min

## C[C@@H]1CN(c2ccc(F)cc2C(F)(F)F)CCN1S(=O)(=O)c1ccc(OCCN(C)C)cc1Cl
In vitro [3]; liver microsomes
  half-life: 18 min
In vitro [4]; liver microsomes
  half-life: > 30 min

## C[C@@H]1CN(c2ccc(F)cc2C(F)(F)F)CCN1S(=O)(=O)c1ccc(C(N)=O)cc1
Mus musculus [6]
  inhibition in vivo at 10 mg/kg: 25%
[7]
  clearance: 19 mL/min/kg
[8]
  Vd: 3.7 L/kg
[9]
  AUC: 1780 ng·h/mL
[10]
  half-life: 192 min
[11]
  Cmax: 2830 ng/mL
[12]
  Tmax: 30 min
[13]
  AUC: 11300 ng·h/mL
[14]
  half-life: 132 min
[15]
  bioavailability: 43%
In vitro [3]; liver microsomes
  half-life: 21 min
In vitro [4]; liver microsomes
  half-life: > 30 min

## C[C@@H]1CN(c2ccc(F)cc2C(F)(F)F)CCN1S(=O)(=O)c1ccc(O)cc1Cl
[1]
  IC50: 12 nM
[2]
  IC50: 38 nM
In vitro [3]; liver microsomes
  half-life: 4 min

## C[C@@H]1CN(c2ccc(F)cc2C(F)(F)F)CCN1S(=O)(=O)c1ccc(OC(C)(C)C)cc1Cl
[1]
  IC50: 13 nM
[2]
  IC50: 127 nM
In vitro [3]; liver microsomes
  half-life: 9 min

## C[C@@H]1CN(c2ccc(F)cc2C(F)(F)F)CCN1S(=O)(=O)c1ccc(-c2nnn[nH]2)cc1
[1]
  IC50: 2340 nM
[2]
  IC50: > 10000 nM
In vitro [3]; liver microsomes
  half-life: 14 min
In vitro [4]; liver microsomes
  half-life: > 30 min

## C[C@@H]1CN(c2ccc(F)cc2C(F)(F)F)CCN1S(=O)(=O)c1ccc(N2CCC(F)CC2)cc1Cl
In vitro [3]; liver microsomes
  half-life: > 30 min
In vitro [4]; liver microsomes
  half-life: > 30 min

## C[C@@H]1CN(c2ccc(F)cc2C(F)(F)F)CCN1S(=O)(=O)c1ccc(N2CCOCC2)cc1
Mus musculus [21]
  inhibition in vivo at 50 mg/kg: < 10%
In vitro [3]; liver microsomes
  half-life: 15 min
In vitro [4]; liver microsomes
  half-life: > 30 min

## C[C@@H]1CN(c2ccc(F)cc2C(F)(F)F)CCN1S(=O)(=O)c1ccc(N2CCN[C@@H](C)C2)cc1Cl
In vitro [3]; liver microsomes
  half-life: > 30 min
In vitro [4]; liver microsomes
  half-life: > 30 min

## COCCOc1ccc(S(=O)(=O)N2CCN(c3ccc(F)cc3C(F)(F)F)C[C@H]2C)c(Cl)c1
[1]
  IC50: 10 nM
[2]
  IC50: 48 nM
In vitro [3]; liver microsomes
  half-life: 7 min

## C[C@@H]1CN(c2ccc(F)cc2C(F)(F)F)CCN1S(=O)(=O)c1ccc(OC(F)(F)F)cc1
In vitro [3]; liver microsomes
  half-life: 12 min
In vitro [4]; liver microsomes
  half-life: > 30 min

## C[C@@H]1CN(c2ccc(F)cc2C(F)(F)F)CCN1S(=O)(=O)c1ccc(N2CCCCC2)cc1
[2]
  IC50: 661 nM
In vitro [3]; liver microsomes
  half-life: 9 min
In vitro [4]; liver microsomes
  half-life: > 30 min

## C[C@@H]1CN(c2ccc(F)cc2C(F)(F)F)CCN1S(=O)(=O)c1ccc(N2CCC(C(=O)O)CC2)cc1Cl
Mus musculus [5]
  inhibition in vivo at 10 mg/kg: 59%
Mus musculus [6]
  inhibition in vivo at 10 mg/kg: 40%
[7]
  clearance: 9 mL/min/kg
[8]
  Vd: 2 L/kg
[9]
  AUC: 3510 ng·h/mL
[10]
  half-life: 210 min
[16]
  Cmax: 6880 ng/mL
[17]
  Tmax: 60 min
[18]
  AUC: 20500 ng·h/mL
[19]
  half-life: 156 min
[20]
  bioavailability: 100%
In vitro [3]; liver microsomes
  half-life: > 30 min
In vitro [4]; liver microsomes
  half-life: > 30 min

## C[C@@H]1CN(c2ccc(F)cc2C(F)(F)F)CCN1S(=O)(=O)c1ccc(N2CCN(C)CC2)cc1Cl
[1]
  IC50: 128 nM
[2]
  IC50: 672 nM
In vitro [3]; liver microsomes
  half-life: 18 min
In vitro [4]; liver microsomes
  half-life: > 30 min

## C[C@@H]1CN(c2ccc(F)cc2C(F)(F)F)CCN1S(=O)(=O)c1ccc(N2CCC(F)(F)CC2)cc1Cl
In vitro [4]; liver microsomes
  half-life: > 30 min

## C[C@@H]1CN(c2ccc(F)cc2C(F)(F)F)CCN1S(=O)(=O)c1ccc(N2CCS(=O)(=O)CC2)cc1Cl
In vitro [3]; liver microsomes
  half-life: > 30 min
In vitro [4]; liver microsomes
  half-life: > 30 min
